Data taken from ChEMBL document CHEMBL5724801, “EUbOPEN Chemogenomics Library - Multiplex” (2024).
Where “and” joins values, the source holds several entries; their conditions need not be identical. Equal entries are not always repeated.

Test system: U2OS
Assay: Multiplex assay against U2OS
Assay type: toxicity, cell-based
Details: human
In short: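 Values for tubulin, mitochondrial-mass and membrane-permeability phenotypes are per cents of cells with healthy nuclei. These cells were identified by CellPathfinder machine-learning gating of live cells that had been stained at seeding with Hoechst33342, BioTracker Green Microtubule Cytoskeleton Dye, MitoTracker Red and Annexin V Alexa Fluor 680 and imaged on a CQ1 microscope at 37°C and 5% CO2 after compound addition. The gating first set Hoechst high-intensity objects apart from normal cells, then split normal cells into healthy, pyknosed or fragmented nuclei, and pyknosed cells into mitotic or apoptotic.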

[1] = 12 h, 1 µM, compound concentration 1 uM
[2] = 12 h, 10 µM, compound concentration 10 uM
[3] = 24 h, 1 µM, compound concentration 1 uM
[4] = 24 h, 10 µM, compound concentration 10 uM
[5] = 48 h, 1 µM, compound concentration 1 uM
[6] = 48 h, 10 µM, compound concentration 10 uM

Structure (SMILES): C=CC(=O)Nc1cc(Nc2nccc(-n3cc(CN(C)C)c(-c4ccccc4)n3)n2)c(OC)cc1N1CCOCC1 [LAZERTINIB]
- Population Apoptotic (%) [1]: 37.5% and 46.67%
- Population Fragmented Nuclei (%) [1]: 2.41% and 2.92%
- Population Healthy Nuclei (%) [1]: 85.54% and 75.18%
- Population Hoechst High Intensity Objects (%) [1]: 0%
- Population Membrane Permeable-Phenotype (%) [1]: 40.14% and 54.37%
- Population Mitotic Cells (%) [1]: 62.5% and 53.33%
- Population Normal (%) [1]: 100%
- Population Pyknosed Nuclei (%) [1]: 12.05% and 21.9%
- Population Tubulin-Different-Phenotype (%) [1]: 55.63% and 64.08%
- Total Cell Count [1]: 332 and 137
- Population Apoptotic (%) [2]: 49.07% and 38.89%
- Population Fragmented Nuclei (%) [2]: 3.84% and 4.81%
- Population Healthy Nuclei (%) [2]: 68.54% and 60.58%
- Population Hoechst High Intensity Objects (%) [2]: 0%
- Population Membrane Permeable-Phenotype (%) [2]: 48.88% and 50.79%
- Population Mitotic Cells (%) [2]: 50.93% and 61.11%
- Population Normal (%) [2]: 100%
- Population Pyknosed Nuclei (%) [2]: 27.62% and 34.62%
- Population Tubulin-Different-Phenotype (%) [2]: 97.39% and 85.71%
- Population Apoptotic (%) [3]: 29.69% and 52.94%
- Population Fragmented Nuclei (%) [3]: 2.35% and 3.45%
- Population Healthy Nuclei (%) [3]: 80.94% and 73.1%
- Population Hoechst High Intensity Objects (%) [3]: 0%
- Population Membrane Permeable-Phenotype (%) [3]: 20% and 30.19%
- Population Mitotic Cells (%) [3]: 70.31% and 47.06%
- Population Normal (%) [3]: 100%
- Population Pyknosed Nuclei (%) [3]: 16.71% and 23.45%
- Population Tubulin-Different-Phenotype (%) [3]: 32.58% and 42.45%
- Total Cell Count [3]: 383 and 145
- Population Apoptotic (%) [4]: 55.04% and 53.66%
- Population Fragmented Nuclei (%) [4]: 3.46% and 5.83%
- Population Healthy Nuclei (%) [4]: 64.69% and 54.37%
- Population Hoechst High Intensity Objects (%) [4]: 0.25% and 0%
- Population Membrane Permeable-Phenotype (%) [4]: 39.69% and 35.71%
- Population Mitotic Cells (%) [4]: 44.96% and 46.34%
- Population Normal (%) [4]: 99.75% and 100%
- Population Pyknosed Nuclei (%) [4]: 31.85% and 39.81%
- Population Tubulin-Different-Phenotype (%) [4]: 93.51% and 87.5%
- Population Apoptotic (%) [5]: 61.96% and 68.33%
- Population Fragmented Nuclei (%) [5]: 3% and 6.88%
- Population Healthy Nuclei (%) [5]: 79.78% and 55.62%
- Population Hoechst High Intensity Objects (%) [5]: 0%
- Population Mitotic Cells (%) [5]: 38.04% and 31.67%
- Population Normal (%) [5]: 100%
- Population Pyknosed Nuclei (%) [5]: 17.23% and 37.5%
- Population Tubulin-Different-Phenotype (%) [5]: 15.02% and 28.09%
- Population Apoptotic (%) [6]: 64.5% and 69.23%
- Population Fragmented Nuclei (%) [6]: 5.97% and 5.31%
- Population Healthy Nuclei (%) [6]: 59.26% and 60.18%
- Population Hoechst High Intensity Objects (%) [6]: 0%
- Population Membrane Permeable-Phenotype (%) [6]: 31.6% and 30.88%
- Population Mitotic Cells (%) [6]: 35.5% and 30.77%
- Population Normal (%) [6]: 100%
- Population Pyknosed Nuclei (%) [6]: 34.77% and 34.51%
- Population Tubulin-Different-Phenotype (%) [6]: 77.43% and 79.41%

Structure (SMILES): COC(=O)c1ccc2c(c1)NC(=O)/C2=C(\Nc1ccc(N(C)C(=O)CN2CCN(C)CC2)cc1)c1ccccc1 [NINTEDANIB]
- Population Apoptotic (%) [1]: 50% and 43.75%
- Population Fragmented Nuclei (%) [1]: 2.42% and 2.88%
- Population Healthy Nuclei (%) [1]: 89.37% and 85.61%
- Population Hoechst High Intensity Objects (%) [1]: 0%
- Population Membrane Permeable-Phenotype (%) [1]: 1.62% and 4.2%
- Population Mitochondria Different-Phenotype (%) [1]: 0% and 14.29%
- Population Mitotic Cells (%) [1]: 50% and 56.25%
- Population Normal (%) [1]: 100%
- Population Pyknosed Nuclei (%) [1]: 8.21% and 11.51%
- Population Tubulin-Different-Phenotype (%) [1]: 1.89% and 2.52%
- Total Cell Count [1]: 414 and 139
- Population Apoptotic (%) [2]: 48.33% and 44.44%
- Population Fragmented Nuclei (%) [2]: 3.26% and 6.04%
- Population Healthy Nuclei (%) [2]: 72.3% and 74.18%
- Population Hoechst High Intensity Objects (%) [2]: 0%
- Population Membrane Permeable-Phenotype (%) [2]: 21.97% and 30.37%
- Population Mitotic Cells (%) [2]: 51.67% and 55.56%
- Population Normal (%) [2]: 100%
- Population Pyknosed Nuclei (%) [2]: 24.44% and 19.78%
- Population Tubulin-Different-Phenotype (%) [2]: 64.79% and 29.63%
- Total Cell Count [2]: 491 and 182
- Population Apoptotic (%) [3]: 35.56% and 50%
- Population Fragmented Nuclei (%) [3]: 1.16% and 2.33%
- Population Healthy Nuclei (%) [3]: 90.15% and 79.07%
- Population Hoechst High Intensity Objects (%) [3]: 0%
- Population Membrane Permeable-Phenotype (%) [3]: 1.07% and 1.47%
- Population Mitotic Cells (%) [3]: 64.44% and 50%
- Population Normal (%) [3]: 100%
- Population Pyknosed Nuclei (%) [3]: 8.69% and 18.6%
- Population Tubulin-Different-Phenotype (%) [3]: 1.28% and 1.47%
- Population Apoptotic (%) [4]: 62.5% and 65.62%
- Population Fragmented Nuclei (%) [4]: 5.58% and 6.29%
- Population Healthy Nuclei (%) [4]: 63.02% and 57.14%
- Population Hoechst High Intensity Objects (%) [4]: 0%
- Population Membrane Permeable-Phenotype (%) [4]: 6.23% and 9%
- Population Mitotic Cells (%) [4]: 37.5% and 34.38%
- Population Normal (%) [4]: 100%
- Population Pyknosed Nuclei (%) [4]: 31.4% and 36.57%
- Population Tubulin-Different-Phenotype (%) [4]: 63.93% and 46%
- Total Cell Count [4]: 484 and 175
- Population Apoptotic (%) [5]: 57.5% and 53.12%
- Population Fragmented Nuclei (%) [5]: 1.52% and 3.23%
- Population Healthy Nuclei (%) [5]: 89.14% and 83.87%
- Population Hoechst High Intensity Objects (%) [5]: 0%
- Population Membrane Permeable-Phenotype (%) [5]: 2.1% and 4.33%
- Population Mitochondria Different-Phenotype (%) [5]: 0.26% and 9.62%
- Population Mitotic Cells (%) [5]: 42.5% and 46.88%
- Population Normal (%) [5]: 100%
- Population Pyknosed Nuclei (%) [5]: 9.35% and 12.9%
- Population Tubulin-Different-Phenotype (%) [5]: 1.57% and 3.37%
- Population Apoptotic (%) [6]: 78.69% and 91.94%
- Population Fragmented Nuclei (%) [6]: 1.9% and 1.52%
- Population Healthy Nuclei (%) [6]: 54.63% and 51.52%
- Population Hoechst High Intensity Objects (%) [6]: 0.24% and 0%
- Population Membrane Permeable-Phenotype (%) [6]: 1.74% and 8.82%
- Population Mitochondria Different-Phenotype (%) [6]: 29.13% and 51.47%
- Population Mitotic Cells (%) [6]: 21.31% and 8.06%
- Population Normal (%) [6]: 99.76% and 100%
- Population Pyknosed Nuclei (%) [6]: 43.47% and 46.97%
- Population Tubulin-Different-Phenotype (%) [6]: 69.57% and 76.47%
